From ChEMBL document CHEMBL4811246, “New organoselenides (NSAIDs-Se derivatives) as potential anticancer agents: Synthesis, biological evaluation and in silico calculations” (Eur J Med Chem, 2021)
Active and inactive are the calls of the source. The calls are words filed in the database; no cut-off is given here.

Experiments:
MCF7 = assay: Cytotoxicity against human MCF7 cells assessed as reduction in cell viability measured upto 72 hrs by MTT assay; assay type: functional, cell-based; details: MCF7, 72 h
Method in brief: (§1)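 ATCC cells grown in RPMI 1640 with 10% FBS and penicillin/streptomycin at 37 °C, 5% CO2. Cells seeded at 1×10^4 per well and allowed 24 h to attach, then exposed to graded compound concentrations for 24, 48 and 72 h, DMSO kept below 1.25%. MTT added 3 h before the end, formazan dissolved in DMSO, OD read at 570 nm. IC50 from viability, three repetitions, mean ± SD.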

[1] = Antioxidant activity assessed as DPPH radical scavenging activity incubated for 30 mins under dark condition relative to vitamin C; assay type: functional
PC-3 = assay: Cytotoxicity against human PC-3 cells assessed as reduction in cell viability measured upto 72 hrs by MTT assay; assay type: functional, cell-based; details: PC-3, 72 h; method in brief: as §1
[2] = Antioxidant activity assessed as bleomycin-Fe2+-induced DNA degradation by measuring absorbance at 0.1 mg/ml after 1 hr; assay type: functional; set-up: unit not given here
Method in brief: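 Stopped with EDTA, then TBA (1% w/v) and HCl (25% v/v) added and heated 80 °C for 30 min. After cooling on ice, DNA damage read as absorbance increase at 532 nm. L-ascorbic acid positive control.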

[3] = Antioxidant activity assessed as DPPH radical scavenging activity incubated for 30 mins under dark condition relative to control; assay type: functional; set-up: concentration or dose not given beside the values
Method in brief: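 DPPH radical scavenging: test samples at a range of concentrations mixed with DPPH solution and held 30 min in the dark, then absorbance read at 517 nm. Ascorbic acid and ebselen served as positive controls and DMSO as negative control. % activity = [(control A − sample A)/control A] × 100. Mean ± SD of three independent experiments.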

Caco-2 = assay: Cytotoxicity against human Caco2 cells assessed as reduction in cell viability measured upto 72 hrs by MTT assay; assay type: functional, cell-based; details: Caco-2, 72 h; method in brief: as §1
BGC-823 [4] = assay: Cytotoxicity against human BGC-823 cells assessed as reduction in cell viability measured upto 72 hrs by MTT assay; assay type: functional, cell-based; details: BGC-823, 72 h; method in brief: as §1
[5] = Antioxidant activity assessed as GPx-like activity by measuring oxidation of NADPH to NADP+ by NADPH-reductase coupled assay; assay type: functional
Method in brief: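 NADPH/glutathione reductase coupled GPx-like assay: 50 mM phosphate buffer with 0.1% Triton X-100, NADPH reagent containing GSH, glutathione reductase and NADPH, and compound (0.01 ml of 41 mM). Reaction started with H2O2 (0.8 mM), and A340 decrease followed over 3 min to give ΔA/min. Values background-corrected for the H2O2 plus GSH reaction. Ebselen positive control.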

BGC-823 [6] = assay: Induction of apoptosis in human BGC-823 cells assessed as upregulation of caspase-3 protein expression at IC50 after 48 hrs by ELISA; assay type: functional, cell-based
BGC-823 [7] = assay: Induction of apoptosis in human BGC-823 cells assessed as down regulation of Bcl-2 protein expression at IC50 after 48 hrs by ELISA; assay type: functional, cell-based
Method in brief: (§2)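 Cells harvested with trypsin and lysed by freeze-thaw in liquid nitrogen, then total protein isolated. Bcl-2 and IL-2 quantified by ELISA, read at 450 nm.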

BGC-823 [8] = assay: Induction of apoptosis in human BGC-823 cells assessed as upregulation of IL-2 protein expression at IC50 after 48 hrs by ELISA; assay type: functional, cell-based; method in brief: as §2

CCc1cccc2c3c([nH]c12)C(CC)(CC(=O)OCCC[Se]C(F)(F)F)OCC3 (stereo not given)
IC50 (MCF7): 8.7 µM | fold change (FC) [1]: 0.4 | IC50 (PC-3): 19.7 µM | Activity [2]: 86.4 | inhibition [3]: 41.4% | IC50 (Caco-2): 10.4 µM | IC50 (BGC-823 [4]): 18.5 µM | Activity [5]: Active

O=C(OCCC[Se]C(F)(F)F)c1ccccc1Nc1cccc(C(F)(F)F)c1
Activity (BGC-823 [6]): Active | IC50 (MCF7): 4.2 µM | fold change (FC) [1]: 0.7 | Activity (BGC-823 [7]): Active | IC50 (PC-3): 5.8 µM | Activity (BGC-823 [8]): Active | Activity [2]: 115 | inhibition [3]: 68.6% | IC50 (Caco-2): 3.5 µM | IC50 (BGC-823 [4]): 2.7 µM

CC(C(=O)OCCC[Se]C#N)c1ccc(-c2ccccc2)c(F)c1 (stereo not given)
IC50 (MCF7): 22.4 µM | IC50 (PC-3): 19.7 µM | Activity [2]: 86.5 | inhibition [3]: 17.2% | IC50 (Caco-2): 27.5 µM | IC50 (BGC-823 [4]): 29.4 µM

CC(C(=O)OCCC[Se]C#N)c1cccc(C(=O)c2ccccc2)c1 (stereo not given)
IC50 (MCF7): 8.3 µM | IC50 (PC-3): 12.6 µM | Activity [2]: 67.6 | inhibition [3]: 57.1% | IC50 (Caco-2): 19.7 µM | IC50 (BGC-823 [4]): 12.6 µM | Activity [5]: Active

COc1ccc2cc([C@H](C)C(=O)O)ccc2c1 [NAPROXEN]
IC50 (MCF7): > 50 µM | IC50 (PC-3): > 50 µM | IC50 (Caco-2): > 50 µM | IC50 (BGC-823 [4]): > 50 µM

COc1ccc2c(c1)c(CC(=O)OCCC[Se]C#N)c(C)n2C(=O)c1ccc(Cl)cc1
IC50 (MCF7): 29.3 µM | fold change (FC) [1]: 0.4 | IC50 (PC-3): 21.8 µM | Activity [2]: 72.4 | inhibition [3]: 44.3% | IC50 (Caco-2): 32.4 µM | IC50 (BGC-823 [4]): 35.5 µM

CC(C)Cc1ccc(C(C)C(=O)O)cc1 (stereo not given) [IBUPROFEN]
IC50 (MCF7): > 50 µM | IC50 (PC-3): > 50 µM | IC50 (Caco-2): > 50 µM | IC50 (BGC-823 [4]): > 50 µM

CCc1cccc2c3c([nH]c12)C(CC)(CC(=O)OCCC[Se]C#N)OCC3 (stereo not given)
IC50 (MCF7): 14.4 µM | fold change (FC) [1]: 0.3 | IC50 (PC-3): 31.4 µM | Activity [2]: 69.4 | inhibition [3]: 30.4% | IC50 (Caco-2): 11.5 µM | IC50 (BGC-823 [4]): 21.4 µM

CC(=O)Oc1ccccc1C(=O)OCCC[Se]C#N
IC50 (MCF7): 8.9 µM | fold change (FC) [1]: 0.3 | IC50 (PC-3): 11.2 µM | Activity [2]: 78.3 | inhibition [3]: 27.3% | IC50 (Caco-2): 14.5 µM | IC50 (BGC-823 [4]): 17.3 µM

CC(C)Cc1ccc(C(C)C(=O)OCCC[Se]C#N)cc1 (stereo not given)
IC50 (MCF7): 19.5 µM | fold change (FC) [1]: 0.3 | IC50 (PC-3): 22.5 µM | Activity [2]: 60.3 | inhibition [3]: 31.2% | IC50 (Caco-2): 14.5 µM | IC50 (BGC-823 [4]): 24.5 µM

CC(=O)Oc1ccccc1C(=O)O [ASPIRIN]
IC50 (MCF7): > 50 µM | IC50 (PC-3): > 50 µM | IC50 (Caco-2): > 50 µM | IC50 (BGC-823 [4]): > 50 µM

N#C[Se]CCCOC(=O)c1ccccc1Nc1cccc(C(F)(F)F)c1
IC50 (MCF7): 14.2 µM | fold change (FC) [1]: 0.5 | IC50 (PC-3): 7.5 µM | Activity [2]: 76.1 | inhibition [3]: 51.5% | IC50 (Caco-2): 8.4 µM | IC50 (BGC-823 [4]): 13.7 µM

CC1=C(CC(=O)OCCC[Se]C(F)(F)F)c2cc(F)ccc2/C1=C\c1ccc([S+](C)[O-])cc1 (stereo not given)
IC50 (MCF7): 19.6 µM | fold change (FC) [1]: 0.5 | IC50 (PC-3): 11.6 µM | Activity [2]: 73.7 | inhibition [3]: 44.9% | IC50 (Caco-2): 16.4 µM | IC50 (BGC-823 [4]): 14.4 µM | Activity [5]: Active

O=c1[nH]cc(F)c(=O)[nH]1 [FLUOROURACIL]
IC50 (PC-3): 9.5 µM | IC50 (Caco-2): 7.8 µM | IC50 (BGC-823 [4]): 15.4 µM

O=C1O[C@H]([C@@H](O)CO)C(O)=C1O
fold change (FC) [1]: 1 | Activity [2]: 297 | inhibition [3]: 96.4%

Cc1cccc(Nc2ccccc2C(=O)OCCC[Se]C(F)(F)F)c1C
IC50 (MCF7): 8.5 µM | fold change (FC) [1]: 0.3 | IC50 (PC-3): 24.5 µM | Activity [2]: 77.6 | inhibition [3]: 23.3% | IC50 (Caco-2): 13.3 µM | IC50 (BGC-823 [4]): 19.6 µM

COc1ccc2c(c1)c(CC(=O)OCCC[Se]C(F)(F)F)c(C)n2C(=O)c1ccc(Cl)cc1
IC50 (MCF7): 9.3 µM | fold change (FC) [1]: 0.4 | IC50 (PC-3): 7.8 µM | Activity [2]: 62.6 | inhibition [3]: 36.6% | IC50 (Caco-2): 10.5 µM | IC50 (BGC-823 [4]): 7.3 µM

CC(C)Cc1ccc(C(C)C(=O)OCCC[Se]C(F)(F)F)cc1 (stereo not given)
IC50 (MCF7): 9.9 µM | fold change (FC) [1]: 0.5 | IC50 (PC-3): 10.4 µM | Activity [2]: 95.7 | inhibition [3]: 48.5% | IC50 (Caco-2): 9.5 µM | IC50 (BGC-823 [4]): 14.3 µM | Activity [5]: Active

CC1=C(CC(=O)OCCC[Se]C#N)c2cc(F)ccc2/C1=C\c1ccc([S+](C)[O-])cc1 (stereo not given)
IC50 (MCF7): 31.3 µM | fold change (FC) [1]: 0.5 | IC50 (PC-3): 22.3 µM | Activity [2]: 91.3 | inhibition [3]: 45.7% | IC50 (Caco-2): 28.6 µM | IC50 (BGC-823 [4]): 17.5 µM | Activity [5]: Active

COc1ccc2cc(C(C)C(=O)OCCC[Se]C#N)ccc2c1 (stereo not given)
IC50 (MCF7): 32.8 µM | IC50 (PC-3): 22 µM | Activity [2]: 81.6 | inhibition [3]: 24.6% | IC50 (Caco-2): 21.5 µM | IC50 (BGC-823 [4]): 17.3 µM

COc1ccc2cc(C(C)C(=O)OCCC[Se]C(F)(F)F)ccc2c1 (stereo not given)
IC50 (MCF7): 12.4 µM | IC50 (PC-3): 18.4 µM | Activity [2]: 91.4 | inhibition [3]: 37% | IC50 (Caco-2): 16.3 µM | IC50 (BGC-823 [4]): 10.8 µM

CC(C(=O)OCCC[Se]C(F)(F)F)c1ccc(-c2ccccc2)c(F)c1 (stereo not given)
Activity (BGC-823 [6]): Active | IC50 (MCF7): 2.7 µM | fold change (FC) [1]: 0.8 | Activity (BGC-823 [7]): Active | IC50 (PC-3): 3.3 µM | Activity (BGC-823 [8]): Active | Activity [2]: 119 | inhibition [3]: 73.5% | IC50 (Caco-2): 4.5 µM | IC50 (BGC-823 [4]): 2.5 µM

CC(C(=O)OCCC[Se]C(F)(F)F)c1cccc(C(=O)c2ccccc2)c1 (stereo not given)
Activity (BGC-823 [6]): Active | IC50 (MCF7): 6.5 µM | fold change (FC) [1]: 0.7 | Activity (BGC-823 [7]): Active | IC50 (PC-3): 8.8 µM | Activity (BGC-823 [8]): Active | Activity [2]: 128 | inhibition [3]: 66.3% | IC50 (Caco-2): 9.5 µM | IC50 (BGC-823 [4]): 4.8 µM | Activity [5]: Active
